≈ marks a conversion by molar mass, not a printed value. Calls of active or inactive are those of the source. The rule behind the calls is not given here.
Experiments:
[1] = molecular target: Maltase-glucoamylase (Homo sapiens) (UniProt O43451); test: Inhibition of alpha-glucosidase in 1.20 mg/200 uL
[2] = Cytotoxicity against HeLa cells; assay type: cell-based; settings: human, read-out: MIC
In short: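 HeLa cell cultures examined by microscopy; the minimal cytotoxic concentration is the level that causes a microscopically detectable alteration of normal cell morphology.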

[3] = test system: Respiratory syncytial virus; test: Antiviral activity against RSV; assay type: functional; settings: human respiratory syncytial virus
In short: (§1)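 Antiviral test in HeLa cell cultures; the minimum inhibitory concentration is the level that reduces virus-induced cytopathogenicity by 50%.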

Coxsackievirus B4 = test: Antiviral activity against CV B4; assay type: functional; settings: Enterovirus B; in short: as §1
[4] = test system: Vesicular stomatitis virus; test: Antiviral activity against VSV; assay type: functional
In short: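 Tested in both E6SM and HeLa cell cultures; the minimum inhibitory concentration is the level that reduces virus-induced cytopathogenicity by 50%.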

[5] = Cytotoxicity against E6SM cells; assay type: cell-based; settings: human, read-out: MIC
In short: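 Microscopic scoring of E6SM cell cultures; minimal cytotoxic concentration is the concentration causing a detectable alteration of normal cell morphology.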

Human alphaherpesvirus 2 = test: Antiviral activity against HSV2 G; assay type: functional; settings: Human alphaherpesvirus 2, G
In short: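 Virus-induced cytopathogenicity in E6SM cell cultures; value is the concentration needed to reduce cytopathogenicity by 50%.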

Human alphaherpesvirus 1 [6] = test: Antiviral activity against HSV1 TK KOS ACVr; assay type: functional; settings: Human alphaherpesvirus 1, TK KOS ACVr
In short: (§2)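 Antiviral test in E6SM cell cultures; the minimum inhibitory concentration is the level that reduces virus-induced cytopathogenicity by 50%.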

Vaccinia virus = test: Antiviral activity against vaccinia virus; assay type: functional; settings: Orthopoxvirus vaccinia; in short: as §2
Human alphaherpesvirus 1 [7] = test: Antiviral activity against HSV1 KOS; assay type: functional; settings: Human alphaherpesvirus 1, KOS; in short: as §2
CCRF-CEM = test: Cytostatic activity against human CEM/0 cells; assay type: functional, cell-based
In short: (§3)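 Tumour cell proliferation assay; IC50 is the compound concentration that inhibits cell proliferation by 50%.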

[8] = Cytostatic activity against mouse L1210/0 cells; assay type: functional, cell-based; in short: as §3
MOLT-4 = test: Cytostatic activity against human Molt4/C8 cells; assay type: functional, cell-based; in short: as §3

Maltase-glucoamylase (Homo sapiens), sequence (O43451 whole entry, looked up): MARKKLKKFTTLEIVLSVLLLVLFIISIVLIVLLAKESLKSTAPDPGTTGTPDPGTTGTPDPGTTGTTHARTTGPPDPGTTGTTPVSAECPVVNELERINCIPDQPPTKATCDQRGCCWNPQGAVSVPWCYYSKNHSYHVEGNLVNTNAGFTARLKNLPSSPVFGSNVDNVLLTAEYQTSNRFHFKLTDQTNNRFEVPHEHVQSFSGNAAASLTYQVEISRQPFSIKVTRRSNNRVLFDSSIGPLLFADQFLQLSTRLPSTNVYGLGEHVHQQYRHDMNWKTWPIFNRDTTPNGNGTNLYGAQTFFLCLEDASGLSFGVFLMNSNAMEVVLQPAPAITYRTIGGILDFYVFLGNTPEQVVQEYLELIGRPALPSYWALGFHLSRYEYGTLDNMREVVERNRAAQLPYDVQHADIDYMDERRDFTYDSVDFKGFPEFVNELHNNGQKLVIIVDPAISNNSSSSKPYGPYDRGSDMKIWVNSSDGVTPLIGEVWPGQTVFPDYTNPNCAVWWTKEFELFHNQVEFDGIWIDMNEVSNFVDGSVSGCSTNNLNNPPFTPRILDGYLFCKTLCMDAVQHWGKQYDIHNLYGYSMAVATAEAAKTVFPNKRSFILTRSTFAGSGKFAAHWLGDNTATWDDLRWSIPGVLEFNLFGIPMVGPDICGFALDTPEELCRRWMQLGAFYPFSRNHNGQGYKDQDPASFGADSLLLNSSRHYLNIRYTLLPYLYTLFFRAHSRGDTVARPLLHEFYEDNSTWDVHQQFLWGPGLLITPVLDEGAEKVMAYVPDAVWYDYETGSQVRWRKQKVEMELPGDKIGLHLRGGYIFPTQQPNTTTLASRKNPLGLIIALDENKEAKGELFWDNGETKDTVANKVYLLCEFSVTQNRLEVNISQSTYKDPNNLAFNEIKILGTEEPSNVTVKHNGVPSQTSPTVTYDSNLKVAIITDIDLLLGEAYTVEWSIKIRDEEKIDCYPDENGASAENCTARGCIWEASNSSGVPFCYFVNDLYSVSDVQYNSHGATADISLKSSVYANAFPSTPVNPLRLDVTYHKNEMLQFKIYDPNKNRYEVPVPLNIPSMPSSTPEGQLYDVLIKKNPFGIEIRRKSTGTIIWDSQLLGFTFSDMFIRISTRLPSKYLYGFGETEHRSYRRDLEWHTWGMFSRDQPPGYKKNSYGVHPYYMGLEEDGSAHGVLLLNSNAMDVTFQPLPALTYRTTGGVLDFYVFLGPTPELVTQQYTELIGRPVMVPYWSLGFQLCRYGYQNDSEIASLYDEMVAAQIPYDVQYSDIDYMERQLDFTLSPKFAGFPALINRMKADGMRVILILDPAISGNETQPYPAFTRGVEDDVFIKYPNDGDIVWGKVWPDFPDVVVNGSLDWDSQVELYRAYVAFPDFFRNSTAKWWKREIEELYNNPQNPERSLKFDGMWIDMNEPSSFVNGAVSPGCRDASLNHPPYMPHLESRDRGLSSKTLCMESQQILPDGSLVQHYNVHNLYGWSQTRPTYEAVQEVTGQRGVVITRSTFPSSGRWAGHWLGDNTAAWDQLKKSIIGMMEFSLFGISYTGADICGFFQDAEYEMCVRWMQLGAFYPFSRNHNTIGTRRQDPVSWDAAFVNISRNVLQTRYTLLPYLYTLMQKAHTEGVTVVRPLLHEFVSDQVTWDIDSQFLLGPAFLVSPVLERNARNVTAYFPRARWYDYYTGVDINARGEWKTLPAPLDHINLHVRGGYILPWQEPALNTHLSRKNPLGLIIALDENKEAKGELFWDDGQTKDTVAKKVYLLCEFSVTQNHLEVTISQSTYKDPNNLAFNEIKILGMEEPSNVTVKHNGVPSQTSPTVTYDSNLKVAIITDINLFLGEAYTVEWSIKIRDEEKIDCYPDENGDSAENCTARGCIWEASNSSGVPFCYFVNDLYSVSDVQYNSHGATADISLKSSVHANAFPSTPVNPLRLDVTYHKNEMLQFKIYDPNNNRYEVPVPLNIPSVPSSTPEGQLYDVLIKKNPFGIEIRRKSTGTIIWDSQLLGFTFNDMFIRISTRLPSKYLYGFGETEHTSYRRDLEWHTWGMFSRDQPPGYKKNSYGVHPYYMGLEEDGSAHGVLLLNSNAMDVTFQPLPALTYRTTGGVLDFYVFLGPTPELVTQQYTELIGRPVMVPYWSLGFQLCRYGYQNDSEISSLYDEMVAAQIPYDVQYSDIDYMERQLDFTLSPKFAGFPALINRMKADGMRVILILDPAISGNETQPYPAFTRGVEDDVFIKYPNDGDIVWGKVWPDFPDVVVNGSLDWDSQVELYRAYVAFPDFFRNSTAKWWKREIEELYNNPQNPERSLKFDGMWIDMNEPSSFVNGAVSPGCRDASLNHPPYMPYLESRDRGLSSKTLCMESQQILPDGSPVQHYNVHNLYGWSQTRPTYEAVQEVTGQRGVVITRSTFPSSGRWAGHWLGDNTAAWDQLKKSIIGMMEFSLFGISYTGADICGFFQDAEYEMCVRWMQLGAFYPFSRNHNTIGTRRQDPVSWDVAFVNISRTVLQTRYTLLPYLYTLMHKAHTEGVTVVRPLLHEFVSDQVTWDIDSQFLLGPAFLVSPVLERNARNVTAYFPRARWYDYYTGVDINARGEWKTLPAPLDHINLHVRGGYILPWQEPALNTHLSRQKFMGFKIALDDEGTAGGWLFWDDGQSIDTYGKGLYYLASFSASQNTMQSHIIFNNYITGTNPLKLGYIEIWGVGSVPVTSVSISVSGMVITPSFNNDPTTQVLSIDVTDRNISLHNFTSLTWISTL

## CC1(C)CCC[C@]2(C)[C@H]3COC(=O)C3=CC[C@@H]12
[1]
  Activity: inactive

## OC[C@H]1NC[C@H](O)[C@@H](O)[C@@H]1O
[1]
  inhibition: 100%

## COC1O[C@H]2O[C@H](C3=C[C@@H](OC(C)=O)[C@H]4C(C)(C)CCC[C@]4(C)[C@@]3(O)C=O)O[C@@]23C1=C[C@@H](OC(C)=O)[C@H]1C(C)(C)CCC[C@@]13C (stereo partly drawn)
[1]
  inhibition: 26.5%

## CC1(C)CCC[C@]2(C)[C@H](C=O)C(C=O)=CC[C@@H]12
[1]
  Activity: inactive

## NC(=O)c1ncn([C@@H]2O[C@H](CO)[C@@H](O)[C@H]2O)n1 [RIBAVIRIN]
[2]
  MCC: > 500 µM
[3]
  MIC: 60 µM (≈ 14.7 µg/mL)
Coxsackievirus B4
  MIC: > 500 µM
[4]
  MIC: 300 µM (≈ 73.3 µg/mL)

## Nc1nc2c(ncn2COCCO)c(=O)[nH]1 [ACYCLOVIR]
[5]
  MCC: > 500000 nM
Human alphaherpesvirus 2
  MIC: 0.48 µM (≈ 0.108 µg/mL)
Human alphaherpesvirus 1 [6]
  MIC: 60 µM (≈ 13.5 µg/mL)
Vaccinia virus
  MIC: > 500 µM
[4]
  MIC: > 500 µM
Human alphaherpesvirus 1 [7]
  MIC: 0.48 µM (≈ 0.108 µg/mL)

## CC(=O)O[C@@H]1[C@H]([C@@H]2C3=C(C(=O)OC3)[C@@]3(C)CCCC(C)(C)[C@@H]3[C@@H]2OC(C)=O)C2=C(C(=O)OC2)[C@@]2(C)CCCC(C)(C)[C@H]12
[1]
  Activity: inactive

## CC(=O)O[C@@H]1C=C(C=O)[C@](O)(C=O)[C@@]2(C)CCCC(C)(C)[C@H]12 [CINNAMODIAL]
[5]
  MCC: ≥ 2060 nM
CCRF-CEM
  IC50: 1610 nM
[2]
  MCC: 10.3 µM
[3]
  MIC: > 2.06 µM
Coxsackievirus B4
  MIC: > 2.06 µM
[8]
  IC50: 580 nM
MOLT-4
  IC50: 1510 nM
[1]
  inhibition: 78.2%
Human alphaherpesvirus 2
  MIC: > 2.06 µM
Human alphaherpesvirus 1 [6]
  MIC: > 2.06 µM
Vaccinia virus
  MIC: > 2.06 µM
[4]
  MIC: > 2.06 µM
Human alphaherpesvirus 1 [7]
  MIC: > 2.06 µM

## CC(=O)OC1=CC2=C(COC2=O)[C@@]2(C)CCCC(C)(C)[C@H]12
[1]
  Activity: inactive

## CC(=O)O[C@@H]1C=C([C@@H]2O[C@@H]3O[C@H](O)C4=C[C@@H](OC(C)=O)[C@H]5C(C)(C)CCC[C@]5(C)[C@]43O2)[C@](O)(C=O)[C@@]2(C)CCCC(C)(C)[C@H]12
[1]
  Activity: inactive

## CC(C)=CCC/C(C)=C/CC/C(C)=C/CC[C@]1(C)CCc2cc(O)cc(C)c2O1
[1]
  Activity: inactive

## CC(=O)O[C@@H]1C=C2C3OC4OC5OC(O[C@@]24[C@@]2(C)CCCC(C)(C)[C@H]12)C1=C[C@@H](OC(C)=O)[C@H]2C(C)(C)CCC[C@]2(C)[C@]15O3
[1]
  Activity: inactive

## CC(=O)O[C@@H]1[C@@H](O[C@H]2O[C@@H]3O[C@H](C4=C[C@@H](OC(C)=O)[C@H]5C(C)(C)CCC[C@]5(C)[C@@]4(O)C=O)O[C@@]34C2=C[C@@H](OC(C)=O)[C@H]2C(C)(C)CCC[C@@]24C)C2=C(C(=O)OC2)[C@@]2(C)CCCC(C)(C)[C@H]12
[1]
  Activity: inactive

## CC1=C(C(=O)O)C(=O)C2=C3[C@@](C)(CCC[C@]13C)CO2
[1]
  Activity: inactive

## CC(=O)O[C@@H]1C=C(C2O[C@@H]3OC(O)C4=C[C@@H](OC(C)=O)[C@H]5C(C)(C)CCC[C@]5(C)[C@]43O2)[C@](O)(C=O)[C@@]2(C)CCCC(C)(C)[C@H]12 (stereo partly drawn) [CAPSICODENDRIN]
[5]
  MCC: ≥ 1030 nM
CCRF-CEM
  IC50: 860 nM
[2]
  MCC: 5.16 µM
[3]
  MIC: > 1.03 µM
Coxsackievirus B4
  MIC: > 1.03 µM
[8]
  IC50: 1210 nM
MOLT-4
  IC50: 940 nM
[1]
  inhibition: 89.4%
Human alphaherpesvirus 2
  MIC: > 1.03 µM
Human alphaherpesvirus 1 [6]
  MIC: > 1.03 µM
Vaccinia virus
  MIC: > 1.03 µM
[4]
  MIC: > 1.03 µM
Human alphaherpesvirus 1 [7]
  MIC: > 1.03 µM

## CC1(C)CCC[C@]2(C)C3=C(C=C[C@@H]12)C(=O)OC3
[1]
  Activity: inactive
